Reference: ChEMBL document CHEMBL1152571, “Synthesis and biological evaluation of 4-fluoroproline and 4-fluoropyrrolidine-2-acetic acid derivatives as new GABA uptake inhibitors” (Bioorg Med Chem, 2009)

Key:
[1] = target: Sodium- and chloride-dependent GABA transporter 1 (Mus musculus, UniProt P31648); assay: Inhibition of GAT1 in mouse D8 cells assessed as [3H]GABA transport by liquid scintillation counting; format: cell-based
In short: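 D8 cells expressing mouse GAT-1 were grown in RPMI 1640 with 10% FBS to near confluence (about 60,000 cells/well), rinsed with PBS and preincubated 10 min at room temperature in HBSS. [3H]GABA was added (151 nM final) for 20 min at room temperature. Uptake was stopped by aspiration and three rapid cold-PBS washes, and cells were lysed in 2 N NaOH. Uptake was counted by scintillation, giving IC50.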

GABA transporter 3 = target: T1, GABA transporter 3 (Mus musculus, UniProt P31649); assay: Inhibition of GAT3 in mouse D8 cells assessed as [3H]GABA transport by liquid scintillation counting; format: cell-based
T1 sequence (P31649 whole entry): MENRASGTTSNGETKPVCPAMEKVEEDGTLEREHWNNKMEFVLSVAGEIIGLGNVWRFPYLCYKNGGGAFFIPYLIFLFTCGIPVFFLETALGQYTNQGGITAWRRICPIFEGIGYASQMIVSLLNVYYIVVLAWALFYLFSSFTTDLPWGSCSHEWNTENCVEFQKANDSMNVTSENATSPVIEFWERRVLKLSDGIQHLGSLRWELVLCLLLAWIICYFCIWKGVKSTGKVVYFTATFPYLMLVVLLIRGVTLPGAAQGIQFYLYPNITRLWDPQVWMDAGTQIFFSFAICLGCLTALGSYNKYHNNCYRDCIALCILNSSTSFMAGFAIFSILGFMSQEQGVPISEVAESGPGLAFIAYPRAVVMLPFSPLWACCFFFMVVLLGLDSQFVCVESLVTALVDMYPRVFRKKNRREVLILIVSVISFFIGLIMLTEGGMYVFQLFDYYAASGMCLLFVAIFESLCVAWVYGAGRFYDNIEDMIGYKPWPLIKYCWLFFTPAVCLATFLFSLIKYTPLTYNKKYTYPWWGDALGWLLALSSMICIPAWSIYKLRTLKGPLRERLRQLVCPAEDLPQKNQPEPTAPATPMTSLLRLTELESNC

Structure (SMILES) | IC50 [1] [µM] | IC50 (GABA transporter 3) [µM]
Cc1ccsc1C(=CCCN1C[C@@H](O)C[C@H]1CC(=O)O)c1sccc1C | 5.14 | 
O=C(O)C[C@@H]1C[C@@H](O)CN1CCC=C(c1ccccc1)c1ccccc1 | 3.29 | > 100
Cc1ccsc1C(=CCCN1C[C@@H](F)C[C@H]1C(=O)O)c1sccc1C | 18 | 
O=C(O)[C@@H]1C[C@@H](O)CN1CCC=C(c1ccccc1)c1ccccc1 | 79.6 | > 100
O=C(O)[C@@H]1C[C@@H](F)CN1CCC=C(c1ccccc1)c1ccccc1 | 67.4 | 
Cc1ccsc1C(=CCCN1C[C@@H](F)C[C@@H]1CC(=O)O)c1sccc1C | 4.94 | 
O=C(O)[C@@H]1C[C@H](F)CN1CCC=C(c1ccccc1)c1ccccc1 | > 100 | 
Cc1ccsc1C(=CCCN1C[C@H](F)C[C@H]1C(=O)O)c1sccc1C | 12.8 | 
O=C(O)C[C@H]1C[C@H](F)CN1CCC=C(c1ccccc1)c1ccccc1 | 5.81 | 

Results, then the compound that gave them:

IC50 [1] [µM] | IC50 (GABA transporter 3) [µM] | Structure (SMILES)
4.92 |  | O=C(O)C[C@@H]1C[C@H](O)CN1CCC=C(c1ccccc1)c1ccccc1
2.56 | 309 | O=C(O)[C@@H]1CCCN1CCC=C(c1ccccc1)c1ccccc1
0.4 | 64.8 | O=C(O)C[C@@H]1CCCN1CCC=C(c1ccccc1)c1ccccc1
3.96 |  | O=C(O)C[C@H]1C[C@@H](F)CN1CCC=C(c1ccccc1)c1ccccc1
2.97 |  | Cc1ccsc1C(=CCCN1C[C@H](F)C[C@@H]1CC(=O)O)c1sccc1C
0.34 | 26.6 | Cc1ccsc1C(=CCCN1CCC[C@H]1CC(=O)O)c1sccc1C
0.65 |  | Cc1ccsc1C(=CCCN1CCC[C@H]1C(=O)O)c1sccc1C
3.15 | > 100 | Cc1ccsc1C(=CCCN1C[C@H](O)C[C@H]1CC(=O)O)c1sccc1C
0.191 |  | Cc1ccsc1C(=CCCN1CCC[C@@H](C(=O)O)C1)c1sccc1C [TIAGABINE]
